# Published values collected from several papers.
# Lines come from different studies, so protocols differ.
# Target: Vascular endothelial growth factor receptor 1 (FLT1, Homo sapiens, UniProt P17948)
Structure (SMILES),test,conditions,remaining binding
COc1cnc(Nc2cccc(S(N)(=O)=O)c2)nc1N1CCN(c2ccccc2)C(=O)C1,"binding, competition with immobilised ligand",1 µM,98%
CN(c1nccc(-c2cnn3ncccc23)n1)C1CC1,binding,1 µM,100%
COc1ccc2c(c1)O[C@@H](c1ccc(OC)c(OC)c1)C[C@H]2NC(=O)C1(c2ccc3c(c2)OC(F)(F)O3)CC1,"cell-free assay, competition with immobilised ligand",1 µM,100%
N[C@@H]1CCN(c2nccc(-c3cnn4ncccc34)n2)C1,binding,1 µM,100%
COc1cnc(Nc2cccc(S(N)(=O)=O)c2)nc1N1CCN(c2ccccc2)CC1,"binding, competition with immobilised ligand",1 µM,97%
Cc1cnc(Nc2ccc(C(=O)N3CCC(N4CCCC4)CC3)cc2)nc1-c1cc2ccccc2s1,"binding, competition with immobilised ligand",1 µM,4.4%
COc1ccnn2ncc(-c3ccnc(N(C)C)n3)c12,binding,1 µM,100%
O=C1CCc2cc(Nc3cc(OC4CCOCC4)c([N+](=O)[O-])cc3Cl)ccc2N1,"cell-free assay, competition with immobilised ligand",1 µM,100%
O=C(NCCCN1CCOCC1)c1ccc(Nc2ncc(Cl)c(-c3ccc(Cl)s3)n2)cc1,"binding, competition with immobilised ligand",1 µM,5.7%
COc1ncc2cc3ccccc3nc2c1C#N,"cell-free assay, competition with immobilised ligand",5 µM,95%
CN(C)c1ncc(F)c(-c2cnn3ncccc23)n1,binding,1 µM,100%
O=C(NCCCN1CCOCC1)c1ccc(Nc2nccc(-c3cc4ccccc4s3)n2)cc1,"binding, competition with immobilised ligand",1 µM,70%
O=C(Nc1cccnn1)N1CCC(=Cc2cccc(Oc3ccc(C(F)(F)F)cn3)c2)CC1,"cell-free assay, competition with immobilised ligand",1 µM,100%
C[C@@H]1CCN(c2nccc(-c3cnn4ncccc34)n2)C1,binding,1 µM,100%
O=C(NCC1CCOCC1)c1n[nH]cc1NC(=O)c1c(F)cccc1F,"binding, competition with immobilised ligand",1 µM,90%
O=c1nc(-c2ccccn2)sc2ccccc12,"cell-free assay, competition with immobilised ligand",1 µM,100%
Nc1ncc2c(n1)-c1c([nH]c3ccc(C#CC4CC4)cc13)CCCC2,"binding, competition with immobilised ligand",1 µM,91%
CN([C@@H]1CCc2c(CC(=O)O)c3cc(S(C)(=O)=O)ccc3n2C1)S(=O)(=O)c1ccc(F)cc1,"cell-free assay, competition with immobilised ligand",1 µM,88%
Cc1cnn2ncc(-c3ccnc(N(C)C)n3)c2c1,binding,1 µM,97%
CCN1CCN(Cc2ccc(C(=O)Nc3ccc(C)c(Oc4ccc5c(c4)CC(=O)N5)c3)cc2C(F)(F)F)CC1,"binding, competition with immobilised ligand",1 µM,63%
CN(CCCC(F)(F)F)c1nccc(-c2cnn3ncccc23)n1,binding,1 µM,100%
CCC(=O)N[C@H]1CC[C@@H](C(=O)N(C)c2ccc(-c3nc4ccccc4o3)cc2)C1,"cell-free assay, competition with immobilised ligand",1 µM,98%
